From PubChem BioAssay
Ecoli rRNA inh – reduced GFP signal of wild-type E. coli, primary screen, bacterial rRNA inhibitor project, GFP/RFP fluorescence, OD600, single point. GFP signal change (wild-type ribosome), % (concentration not given with the values). 350,000 compounds, 1.6% hits. E. coli WT GFP vs humanized-ribosome RFP mutants, 24 h; hits give low values; DMSO median 0, no signal -100;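 active = significant combined selectivity score with lowered wild-type GFP, culture density cut under 30%, mutant RFP and density less affected; inactive = any of these conditions unmet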
F508del corr – F508del CFTR correction, initial screen, CFBE line, single point. CFBE cells, YFP halide quenching; stimulated with forskolin plus potentiator P3; % fluorescence drop versus neutral controls. AID 720511, 2013. 350,000 compounds, 0.36% hits. activity (quench increase), % at 7.58 µM;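 active = mean added fluorescence quench of at least 8% versus neutral control, with both replicates also reaching 8%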;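 note: cells transiently co-express mutant CFTR-F508del with the halide-sensitive YFP; corrector assay measuring rescue of mutant channel to the surface after 24 h compound exposure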
CaV13 ICDI inh – Primary screen for inhibitors of IQ motif and Ca2+-dependent inactivation inhibitor domain binding in CACNA1D, Förster resonance energy transfer in living cells, …; 340,000 compounds, 0.098% hits; inhibition, % at 12.3 µM; HEK cells, CFP/YFP FRET ICDI-IQ, plate reader, 10 min; percent FRET-ratio fall versus neutral wells;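 active = mean replicate inhibition of at least 30% and at least 1% of replicates passing that level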
Cneo AK release – Cryptococcus neoformans cell lysis inducers, primary screen, AK release luminescence, single concentration; C. neoformans lysis, adenylate kinase release luminescence, 4 h; normalised: neutral wells 0, clomiphene wells 100; lysis activity, % at 15 µM; 360,000 compounds, 0.2% hits;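 active = mean lysis activity across replicates of at least 80%, whatever share of replicates individually reach that level; inactive = mean lysis activity below 80%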
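Test system: log-phase Cryptococcus neoformans yeast cells; Quantity: yeast cell density of 5 × 10^6 cells/mL; Buffer or medium: YPD; Doses: single compound concentration per well; Timing: 4 h at 37 °C static, read 1 h later; Measured by: AK luminescence; Read-out basis: lysis from increased AK signal; Control set: Clomiphene as positive control.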
Each line names hits and unclear results; the compound was inactive in the other large screens; ! = not confirmed by another sample. Most compounds without a hit are left out; they make up all but 1.7% or so of the library.

COc1ccc(-n2cccc2/C=C2\C(=N)N3N=C(c4ccco4)SC3=NC2=O)cc1	Ecoli rRNA inh -23 (no result: Cneo AK release)
CC(C)NC(=O)N(C)C[C@@H]1Oc2ccccc2CC(=O)N(C)C[C@@H]1C	none (no result: F508del corr, CaV13 ICDI inh, Cneo AK release)
CN(C)c1ccc(/C(=N\O)C(F)(F)F)cc1	Ecoli rRNA inh -31
O=C(C[n+]1cc(-c2ccc(Cl)cc2)n2c1CCC2)Nc1nc(-c2ccccc2)cs1	Ecoli rRNA inh -44 (no result: Cneo AK release)
COc1ccc(CC(=O)O/N=C(\N)c2ccc(OC)cc2)cc1	Ecoli rRNA inh -19
C[C@@H]1CCCCO[C@H](CN(C)C(=O)CCC(F)(F)F)[C@H](C)CN([C@@H](C)CO)C(=O)c2cc(NC(=O)c3ccncc3)ccc2O1	none (no result: F508del corr, CaV13 ICDI inh, Cneo AK release)
COc1cccc(C#Cc2ccc3c(c2)O[C@H](CN(C)C(=O)c2ccccn2)[C@@H](C)CN([C@@H](C)CO)S3(=O)=O)c1	none (no result: CaV13 ICDI inh)
OC[C@@H]1[C@@H](c2ccccc2)C2(CN(Cc3ccccc3F)C2)N1Cc1ccccc1F	F508del corr 10.4 (no result: CaV13 ICDI inh, Cneo AK release)
O=C(NCC[C@@H]1CC[C@H](NS(=O)(=O)c2ccc(F)cc2)[C@H](CO)O1)c1ccccc1F	none (no result: CaV13 ICDI inh, Cneo AK release)
COc1cccc(Cl)c1NC(=O)N1CCN(c2cc(C)nc3ccccc23)CC1	none
C/C=C/c1ccc2c(c1)O[C@H](CN(C)S(=O)(=O)c1ccccc1)[C@H](C)CN([C@@H](C)CO)S2(=O)=O	Cneo AK release 90 (no result: CaV13 ICDI inh)
COc1ccc2nc3cc([N+](=O)[O-])ccc3c(NNc3ccc([N+](=O)[O-])cc3)c2c1	Ecoli rRNA inh -18 (no result: Cneo AK release)
C[C@H](CO)N1C[C@H](C)[C@@H](CN(C)S(=O)(=O)c2ccc(F)cc2)Oc2cc(Br)ccc2S1(=O)=O	Ecoli rRNA inh -25!
CC(C)NC(=O)N(C)C[C@H]1Oc2c(NS(C)(=O)=O)cccc2C(=O)N(C)C[C@@H]1C	none (no result: F508del corr, CaV13 ICDI inh, Cneo AK release)
CSc1ncnc2c1cnn2-c1ccc(C)cc1C	none (no result: Cneo AK release)
Cc1c(NS(=O)(=O)c2ccc(Br)cc2)c(=O)n(-c2ccccc2)n1C	none
C[C@H]1CCCCO[C@@H](CN(C)Cc2ccc3c(c2)OCO3)[C@@H](C)CN([C@@H](C)CO)C(=O)c2cc(NC(=O)Nc3ccc4c(c3)OCO4)ccc2O1	none (no result: CaV13 ICDI inh)
Cc1cccc(N2CCN(C(=O)c3cn(C)c(=O)c4c3c3ccccc3n4C)CC2)c1C	none
O=C(N[C@H]1CC[C@@H](CCn2cc(C3(O)CCCC3)nn2)O[C@H]1CO)C1CC1	none (no result: CaV13 ICDI inh)
COc1ccc(S(=O)(=O)Nc2ccc3c(c2)CC(=O)N([C@H](C)CO)C[C@H](C)[C@@H](CN(C)Cc2ccc(C(=O)Nc4ccccc4N)cc2)O3)cc1	none (no result: CaV13 ICDI inh, Cneo AK release)
COc1ccc(N2C(=O)C(CC(=O)Nc3ccc(Cl)cc3)N(NC(=O)c3cccc(F)c3)C2=S)cc1 (stereo not drawn)	Ecoli rRNA inh -17
O=C(N/N=C/c1ccc[nH]1)c1cc(-c2ccc(Cl)cc2)nc2ccccc12	Ecoli rRNA inh -38.5 (no result: Cneo AK release)
C[C@@H]1CCCCO[C@H](CN(C)C(=O)c2ccncc2)[C@H](C)CN([C@H](C)CO)C(=O)c2cc(NC(=O)CCC(F)(F)F)ccc2O1	Cneo AK release 82 (no result: CaV13 ICDI inh)
CCNC(=O)C[C@H]1CC[C@H](NC(=O)NC2CCCCC2)[C@@H](CO)O1	Cneo AK release 107.4 (no result: CaV13 ICDI inh)
COC(=O)C1=CN(CC2CCCO2)C=C(C(=O)OC)C1c1ccsc1 (stereo not drawn)	none (no result: Ecoli rRNA inh, F508del corr)
COCCOC(=O)c1[nH]c2c(c1C)C(=O)CC(c1cc(OC)ccc1OC)C2 (stereo not drawn)	none
Cc1noc(C)c1S(=O)(=O)N(C)C[C@H]1OCCCC[C@@H](C)Oc2ccc(NC(=O)Nc3ccc4c(c3)OCO4)cc2C(=O)N([C@H](C)CO)C[C@@H]1C	none (no result: CaV13 ICDI inh)
COc1cccc(CN2[C@H](CO)[C@@H]3c4ccccc4N(C(=O)C4CC4)C[C@@H]32)c1	none (no result: CaV13 ICDI inh)
Cc1cccc(Cn2nc(C)c(NC(=O)c3ccc(F)cc3)c2C)c1	none (no result: Cneo AK release)
C/C=C/c1ccc([C@H]2[C@@H](CO)N(C(C)=O)C23CN(C(=O)c2ccccc2)C3)cc1	none (no result: CaV13 ICDI inh, Cneo AK release)
Cc1nc(N2CCN(c3ccccc3)CC2)nc2c1C(=O)CC(C)C2 (stereo not drawn)	Ecoli rRNA inh -33 (no result: F508del corr, CaV13 ICDI inh)
COC(CNC(=O)[C@H](Cc1ccccc1)N1Cc2ccccc2C1=O)OC	F508del corr 8.5
CC(C)C1C(c2ccccc2)N(C)C(c2ccccc2)CC1(O)c1ccccc1 (stereo not drawn)	Ecoli rRNA inh -29.8
N#CC(C(=S)Nc1ccccc1)c1nc2ccccc2[nH]1 (stereo not drawn)	Ecoli rRNA inh -37.5
CCN1CCN(C2=C(NS(=O)(=O)c3ccc(C)cc3)C(=O)c3ccccc3C2=O)CC1	Ecoli rRNA inh -18
C[C@H]1CN([C@@H](C)CO)S(=O)(=O)c2ccc(Br)cc2O[C@@H]1CN(C)S(=O)(=O)c1ccccc1F	Cneo AK release 94!
CCS(=O)(=O)c1ccc2oc(SCC(=O)NCCc3ccc(OC)cc3)nc2c1	none (no result: Cneo AK release)
Cc1ccc(S(=O)(=O)N(C)C[C@@H]2OCCCC[C@@H](C)Oc3ccc(NC(=O)Nc4cccc5ccccc45)cc3C(=O)N([C@@H](C)CO)C[C@H]2C)cc1	none (no result: CaV13 ICDI inh)
CC1CCC(C(C)C)C(OC(=O)Cn2c(-c3ccc(F)cc3)[n+](C)c3ccccc32)C1 (stereo not drawn)	none
CNC[C@@H]1Oc2ncc(-c3ccccc3C)cc2C(=O)N([C@H](C)CO)C[C@@H]1C	none (no result: CaV13 ICDI inh, Cneo AK release)
CNC(=O)C[C@@H]1CC[C@H]2[C@H](COc3ccc(NC(=O)c4cccc(F)c4)cc3C(=O)N2C)O1	none (no result: CaV13 ICDI inh)
Cc1ccc(C(=O)Nc2nc(C)c(C(=O)Nc3ccc4c(c3)CCC4)s2)cc1	Ecoli rRNA inh -30
C[C@H](CO)N1C[C@H](C)[C@@H](CN(C)Cc2ccc(C(=O)O)cc2)Oc2ccc(NC(=O)C3CCCCC3)cc2CC1=O	none (no result: CaV13 ICDI inh)
Nc1nc(NCc2ccco2)nc(N2CCN(Cc3ccccc3)CC2)c1[N+](=O)[O-]	Ecoli rRNA inh -24
O=C(NC(=S)NCC1COc2ccccc2O1)c1ccccc1 (stereo not drawn)	Cneo AK release 161 (no result: Ecoli rRNA inh, F508del corr, CaV13 ICDI inh)
Cc1ccc(S(=O)(=O)N2CCN(C(=O)COC(=O)c3nc(Cl)ccc3Cl)CC2)c(C)c1	none
O=C(NNc1cc(N2CCCC2)nc(N2CCCC2)n1)c1ccc([N+](=O)[O-])cc1	CaV13 ICDI inh 64.2 (no result: Cneo AK release)
O=C(Nc1ccccc1C(=O)O)/C(=C/c1ccc(Cl)cc1Cl)NC(=O)c1ccco1	Ecoli rRNA inh -32.0
CC=Cc1ccc2n(c1=O)C[C@@H]1[C@@H](CO)[C@H](C(=O)NCc3ccc(F)cc3)[C@H]2N1CC (mixture of isomers)	none (no result: CaV13 ICDI inh)
Cc1cc(C)c2c(c1)OC(=O)CC2c1ccc2c(c1)OCO2 (stereo not drawn)	none
O=C1NC(Cc2ccc(O)cc2)c2nc3ccc(Br)cc3c(=O)n2-c2ncccc21 (stereo not drawn)	Ecoli rRNA inh -21 (no result: Cneo AK release)
COCC(=O)N[C@@H]1C=C[C@H](CC(=O)N2CCCCC2)O[C@@H]1CO	none (no result: CaV13 ICDI inh, Cneo AK release)
O=CNc1cc(-c2ccsc2)cn2c(-c3ccccc3)cnc12	Cneo AK release 145.5
COc1ccc(-c2ccc(SCC(=O)c3cccs3)nn2)cc1OC	Ecoli rRNA inh -34 (no result: F508del corr, Cneo AK release)
CO[C@H]1CC[C@@H]2CCOc3c(C#N)cccc3C(=O)N(C)C[C@@H](OC)[C@@H](C)C(=O)N(C)C[C@@H]1O2	Cneo AK release 85 (no result: F508del corr, CaV13 ICDI inh)
O=C(CN(c1ccc(F)cc1)S(=O)(=O)c1ccccc1)NCCSC1CCCCC1	none
Cc1[nH]nc(-c2ccc(O)cc2O)c1Oc1ccccc1	Ecoli rRNA inh -13
Cc1ccc(-c2csc(NC(=O)CCNC(=O)c3ccco3)n2)cc1	Ecoli rRNA inh -35.5 (no result: Cneo AK release)
Cc1ccc(C(=O)/C=C/C(=O)c2ccc(C)cc2)cc1	Ecoli rRNA inh -24 (no result: CaV13 ICDI inh, Cneo AK release)
COc1ccsc1C(=O)Nc1ccc(F)cc1F	none (no result: Cneo AK release)
